Assay results: ChEMBL document CHEMBL1629465, “Efficient synthesis of novel 1,2,4-triazole fused acyclic and 21-28 membered macrocyclic and/or lariat macrocyclic oxaazathia crown compounds with potential antimicrobial activity” (2010)

How the values were obtained:
Format in all cases: functional
Conditions in all cases: read-out: DIZ
Aspergillus fumigatus [1] = assay: Antimicrobial activity against Aspergillus fumigatus RCMB 002008 at 1 mg/ml by agar diffusion technique
Method in brief: (§1)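 Agar well diffusion. Test compounds and reference standard drugs were diluted to 5.0, 2.5 and 1.0 mg/mL and applied to 0.6 cm wells. Inhibition zone beyond the control was scored as 0 (no inhibition), + (0.1–0.5 cm), ++ (0.6–1.0 cm) or +++ (1.0–1.5 cm).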

Aspergillus fumigatus [2] = assay: Antimicrobial activity against Aspergillus fumigatus RCMB 002008 at 2.5 mg/ml by agar diffusion technique; method in brief: as §1
Aspergillus fumigatus [3] = assay: Antimicrobial activity against Aspergillus fumigatus RCMB 002008 at 5 mg/ml by agar diffusion technique; method in brief: as §1
Penicillium italicum [4] = assay: Antimicrobial activity against Penicillium italicum RCMB 001018 at 1 mg/ml by agar diffusion technique; method in brief: as §1
Penicillium italicum [5] = assay: Antimicrobial activity against Penicillium italicum RCMB 001018 at 2.5 mg/ml by agar diffusion technique; method in brief: as §1
Penicillium italicum [6] = assay: Antimicrobial activity against Penicillium italicum RCMB 001018 at 5 mg/ml by agar diffusion technique; method in brief: as §1
[7] = system: Syncephalastrum racemosum; assay: Antimicrobial activity against Syncephalastrum racemosum RCMB 016001 at 1 mg/ml by agar diffusion technique; method in brief: as §1
[8] = system: Syncephalastrum racemosum; assay: Antimicrobial activity against Syncephalastrum racemosum RCMB 016001 at 2.5 mg/ml by agar diffusion technique; method in brief: as §1
[9] = system: Syncephalastrum racemosum; assay: Antimicrobial activity against Syncephalastrum racemosum RCMB 016001 at 5 mg/ml by agar diffusion technique; method in brief: as §1
Candida albicans [10] = assay: Antimicrobial activity against Candida albicans RCMB 005003 at 1 mg/ml by agar diffusion technique; method in brief: as §1
Candida albicans [11] = assay: Antimicrobial activity against Candida albicans RCMB 005003 at 2.5 mg/ml by agar diffusion technique; method in brief: as §1
Candida albicans [12] = assay: Antimicrobial activity against Candida albicans RCMB 005003 at 5 mg/ml by agar diffusion technique; method in brief: as §1
Staphylococcus aureus [13] = assay: Antimicrobial activity against Staphylococcus aureus RCMB 106001 at 1 mg/ml by agar diffusion technique; method in brief: as §1
Staphylococcus aureus [14] = assay: Antimicrobial activity against Staphylococcus aureus RCMB 106001 at 2.5 mg/ml by agar diffusion technique; method in brief: as §1
Staphylococcus aureus [15] = assay: Antimicrobial activity against Staphylococcus aureus RCMB 106001 at 5 mg/ml by agar diffusion technique; method in brief: as §1
Pseudomonas aeruginosa [16] = assay: Antimicrobial activity against Pseudomonas aeruginosa RCMB 102002 at 1 mg/ml by agar diffusion technique; method in brief: as §1
Pseudomonas aeruginosa [17] = assay: Antimicrobial activity against Pseudomonas aeruginosa RCMB 102002 at 2.5 mg/ml by agar diffusion technique; method in brief: as §1
Pseudomonas aeruginosa [18] = assay: Antimicrobial activity against Pseudomonas aeruginosa RCMB 102002 at 5 mg/ml by agar diffusion technique; method in brief: as §1
Bacillus subtilis [19] = assay: Antimicrobial activity against Bacillus subtilis RCMB 101001 at 1 mg/ml by agar diffusion technique; method in brief: as §1
Bacillus subtilis [20] = assay: Antimicrobial activity against Bacillus subtilis RCMB 101001 at 2.5 mg/ml by agar diffusion technique; method in brief: as §1
Bacillus subtilis [21] = assay: Antimicrobial activity against Bacillus subtilis RCMB 101001 at 5 mg/ml by agar diffusion technique; method in brief: as §1
Escherichia coli [22] = assay: Antimicrobial activity against Escherichia coli RCMB 103001 at 1 mg/ml by agar diffusion technique; method in brief: as §1
Escherichia coli [23] = assay: Antimicrobial activity against Escherichia coli RCMB 103001 at 2.5 mg/ml by agar diffusion technique; method in brief: as §1
Escherichia coli [24] = assay: Antimicrobial activity against Escherichia coli RCMB 103001 at 5 mg/ml by agar diffusion technique; method in brief: as §1

Row | SMILES | zone of inhibition at 1000 µg/mL (Aspergillus fumigatus [1]) [mm] | zone of inhibition at 2500 µg/mL (Aspergillus fumigatus [2]) [mm] | zone of inhibition at 5000 µg/mL (Aspergillus fumigatus [3]) [mm] | zone of inhibition at 1000 µg/mL (Penicillium italicum [4]) [mm] | zone of inhibition at 2500 µg/mL (Penicillium italicum [5]) [mm] | zone of inhibition at 5000 µg/mL (Penicillium italicum [6]) [mm] | zone of inhibition at 1000 µg/mL [7] [mm] | zone of inhibition at 2500 µg/mL [8] [mm] | zone of inhibition at 5000 µg/mL [9] [mm] | zone of inhibition at 1000 µg/mL (Candida albicans [10]) [mm] | zone of inhibition at 2500 µg/mL (Candida albicans [11]) [mm] | zone of inhibition at 5000 µg/mL (Candida albicans [12]) [mm] | zone of inhibition at 1000 µg/mL (Staphylococcus aureus [13]) [mm] | zone of inhibition at 2500 µg/mL (Staphylococcus aureus [14]) [mm] | zone of inhibition at 5000 µg/mL (Staphylococcus aureus [15]) [mm] | zone of inhibition at 1000 µg/mL (Pseudomonas aeruginosa [16]) [mm] | zone of inhibition at 2500 µg/mL (Pseudomonas aeruginosa [17]) [mm] | zone of inhibition at 5000 µg/mL (Pseudomonas aeruginosa [18]) [mm] | zone of inhibition at 1000 µg/mL (Bacillus subtilis [19]) [mm] | zone of inhibition at 2500 µg/mL (Bacillus subtilis [20]) [mm] | further results
1 | Nn1c(SCCCSc2nnc(-c3cccnc3)n2N)nnc1-c1cccnc1 | 0 | 1 | 1 | 0 | 0 | 0 | 0 | 0 | 1 | 0 | 0 | 1 | 0 | 0 | 0 | 0 | 0 | 0 | 0 | 0 | zone of inhibition at 5000 µg/mL (Bacillus subtilis [21]): 0 mm; zone of inhibition at 1000 µg/mL (Escherichia coli [22]): 0 mm; zone of inhibition at 2500 µg/mL (Escherichia coli [23]): 0 mm; zone of inhibition at 5000 µg/mL (Escherichia coli [24]): 0 mm
2 | CN(C/C=C/C#CC(C)(C)C)Cc1cccc2ccccc12 [TERBINAFINE] | 6 | 10 | 10 | 6 | 10 | 10 | 10 | 10 | 10 | 6 | 6 | 6 | 6 | 6 | 6 | 6 | 10 | 10 | 6 | 10 | zone of inhibition at 5000 µg/mL (Bacillus subtilis [21]): 10 mm; zone of inhibition at 1000 µg/mL (Escherichia coli [22]): 6 mm; zone of inhibition at 2500 µg/mL (Escherichia coli [23]): 6 mm; zone of inhibition at 5000 µg/mL (Escherichia coli [24]): 6 mm
3 | S=c1[nH]nc(-c2cccnc2)n1/N=C\c1ccccc1OCCCCOc1ccccc1/C=N\n1c(-c2cccnc2)n[nH]c1=S | 0 | 0 | 0 | 1 | 1 | 1 | 0 | 1 | 1 | 0 | 0 | 1 | 0 | 0 | 1 | 0 | 1 | 1 | 0 | 0 | zone of inhibition at 5000 µg/mL (Bacillus subtilis [21]): 0 mm; zone of inhibition at 1000 µg/mL (Escherichia coli [22]): 0 mm; zone of inhibition at 2500 µg/mL (Escherichia coli [23]): 0 mm; zone of inhibition at 5000 µg/mL (Escherichia coli [24]): 0 mm
